Assay results: ChEMBL document CHEMBL5661979, “Pharmacological inhibition of BMK1 suppresses tumor growth through promyelocytic leukemia protein” (Cancer Cell, 2010)
The source made the active and inactive calls. The rule behind the calls is not given here.

What was measured:
[1] = molecular target: Eukaryotic translation initiation factor 2-alpha kinase 3 (Homo sapiens, UniProt Q9NZJ5); assay: Inhibition of PEK in human HeLa cells lysate pre incubated for 15 mins followed by ATP acyl phosphate probe addition and measured after 10 mins by LC-MS/MS analysis; assay type: subcellular
[2] = molecular target: T1, Serine/threonine-protein kinase PLK1 (Homo sapiens, UniProt P53350); assay: Inhibition of PLK1 K1 site in human HeLa cells lysate pre incubated for 15 mins followed by ATP acyl phosphate probe addition and measured after 10 mins by LC-MS/MS analysis; assay type: subcellular
[3] = molecular target: Dual specificity mitogen-activated protein kinase kinase 6 (Homo sapiens, UniProt P52564); assay: Inhibition of MAP2K6 in human HeLa cells lysate pre incubated for 15 mins followed by ADP acyl phosphate probe addition and measured after 10 mins by LC-MS/MS analysis; assay type: subcellular
Sequence of Dual specificity mitogen-activated protein kinase kinase 6 (P52564 whole entry, canonical isoform): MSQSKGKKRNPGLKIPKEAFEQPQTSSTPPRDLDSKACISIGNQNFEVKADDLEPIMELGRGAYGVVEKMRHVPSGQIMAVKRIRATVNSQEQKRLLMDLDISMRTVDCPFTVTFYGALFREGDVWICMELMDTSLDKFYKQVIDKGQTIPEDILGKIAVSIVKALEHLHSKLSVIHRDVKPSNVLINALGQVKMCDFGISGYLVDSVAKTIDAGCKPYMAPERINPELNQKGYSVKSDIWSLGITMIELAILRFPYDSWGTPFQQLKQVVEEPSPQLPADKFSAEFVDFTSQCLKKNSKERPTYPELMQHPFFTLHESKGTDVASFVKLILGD

[4] = molecular target: T1, Serine/threonine-protein kinase PLK1; assay: Inhibition of PLK1 splice variant in human HeLa cells lysate pre incubated for 15 mins followed by ADP acyl phosphate probe addition and measured after 10 mins by LC-MS/MS analysis; assay type: subcellular
[5] = molecular target: Serine/threonine-protein kinase tousled-like 1 (Homo sapiens, UniProt Q9UKI8); assay: Inhibition of TLK1 in human HeLa cells lysate pre incubated for 15 mins followed by ADP acyl phosphate probe addition and measured after 10 mins by LC-MS/MS analysis; assay type: subcellular
[6] = molecular target: Serine/threonine-protein kinase 38-like (Homo sapiens, UniProt Q9Y2H1); assay: Inhibition of NDR2 in human HeLa cells lysate at 50 uM pre incubated for 15 mins followed by ADP acyl phosphate probe addition and measured after 10 mins by LC-MS/MS analysis relative to control; assay type: subcellular; conditions: time 25.0 min
Sequence of Serine/threonine-protein kinase 38-like (Q9Y2H1 2-464 limits assumed): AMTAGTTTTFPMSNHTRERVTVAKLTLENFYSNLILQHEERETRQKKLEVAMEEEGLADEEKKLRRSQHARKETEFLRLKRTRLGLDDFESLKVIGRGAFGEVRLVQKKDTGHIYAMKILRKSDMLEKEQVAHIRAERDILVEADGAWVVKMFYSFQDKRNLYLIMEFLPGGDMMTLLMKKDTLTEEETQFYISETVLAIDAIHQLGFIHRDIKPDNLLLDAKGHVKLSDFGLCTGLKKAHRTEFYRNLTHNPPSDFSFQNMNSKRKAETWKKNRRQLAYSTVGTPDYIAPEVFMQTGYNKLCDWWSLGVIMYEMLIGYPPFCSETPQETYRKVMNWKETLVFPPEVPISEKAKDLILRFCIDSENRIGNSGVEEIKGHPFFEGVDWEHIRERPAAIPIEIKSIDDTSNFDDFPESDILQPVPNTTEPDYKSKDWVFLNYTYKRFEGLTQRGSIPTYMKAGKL

[7] = molecular target: T2, Serine/threonine-protein kinase tousled-like 1 (Homo sapiens) (UniProt Q9UKI8); assay: Inhibition of TLK1 in human HeLa cells lysate at 10 uM pre incubated for 15 mins followed by ADP acyl phosphate probe addition and measured after 10 mins by LC-MS/MS analysis relative to control; assay type: subcellular; conditions: time 25.0 min
T2 sequence (whole entry): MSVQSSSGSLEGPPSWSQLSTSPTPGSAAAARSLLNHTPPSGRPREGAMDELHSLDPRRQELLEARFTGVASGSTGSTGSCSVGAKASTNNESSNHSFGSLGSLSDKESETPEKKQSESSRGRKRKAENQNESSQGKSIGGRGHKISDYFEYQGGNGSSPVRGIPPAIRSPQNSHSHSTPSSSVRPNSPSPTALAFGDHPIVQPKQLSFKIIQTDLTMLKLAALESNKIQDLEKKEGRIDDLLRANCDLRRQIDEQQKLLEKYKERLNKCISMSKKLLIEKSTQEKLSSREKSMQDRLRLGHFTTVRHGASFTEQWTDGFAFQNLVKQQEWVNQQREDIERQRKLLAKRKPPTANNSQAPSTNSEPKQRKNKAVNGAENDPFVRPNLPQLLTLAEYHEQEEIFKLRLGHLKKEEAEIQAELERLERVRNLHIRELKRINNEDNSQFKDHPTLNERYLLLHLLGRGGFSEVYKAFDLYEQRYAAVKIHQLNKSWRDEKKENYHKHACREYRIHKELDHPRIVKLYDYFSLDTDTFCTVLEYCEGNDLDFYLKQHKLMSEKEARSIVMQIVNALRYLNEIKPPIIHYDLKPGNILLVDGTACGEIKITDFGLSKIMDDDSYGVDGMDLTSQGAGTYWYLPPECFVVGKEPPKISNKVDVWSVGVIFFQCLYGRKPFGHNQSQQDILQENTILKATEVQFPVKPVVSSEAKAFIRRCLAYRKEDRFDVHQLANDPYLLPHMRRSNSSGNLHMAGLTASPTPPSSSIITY

[8] = molecular target: Dual specificity mitogen-activated protein kinase kinase; MEK1/2 (Homo sapiens, UniProt P36507+Q02750); assay: Inhibition of MAP2K1/MAP2K2in human HeLa cells lysate at 10 uM pre incubated for 15 mins followed by ADP acyl phosphate probe addition and measured after 10 mins by LC-MS/MS analysis relative to control; assay type: subcellular; conditions: time 25.0 min
[9] = molecular target: Serine/threonine-protein kinase Chk2 (Homo sapiens, UniProt O96017); assay: Inhibition of CHK2 in human HeLa cells lysate at 2 uM pre incubated for 15 mins followed by ADP acyl phosphate probe addition and measured after 10 mins by LC-MS/MS analysis relative to control; assay type: subcellular; conditions: time 25.0 min
[10] = molecular target: Phosphatidylinositol 4-phosphate 3-kinase C2 domain-containing subunit beta (Homo sapiens, UniProt O00750); assay: Inhibition of PIK3C2B in human HeLa cells lysate at 2 uM pre incubated for 15 mins followed by ATP acyl phosphate probe addition and measured after 10 mins by LC-MS/MS analysis relative to control; assay type: subcellular; conditions: time 25.0 min
Sequence of Phosphatidylinositol 4-phosphate 3-kinase C2 domain-containing subunit beta (O00750 whole entry, the tested form may be a part): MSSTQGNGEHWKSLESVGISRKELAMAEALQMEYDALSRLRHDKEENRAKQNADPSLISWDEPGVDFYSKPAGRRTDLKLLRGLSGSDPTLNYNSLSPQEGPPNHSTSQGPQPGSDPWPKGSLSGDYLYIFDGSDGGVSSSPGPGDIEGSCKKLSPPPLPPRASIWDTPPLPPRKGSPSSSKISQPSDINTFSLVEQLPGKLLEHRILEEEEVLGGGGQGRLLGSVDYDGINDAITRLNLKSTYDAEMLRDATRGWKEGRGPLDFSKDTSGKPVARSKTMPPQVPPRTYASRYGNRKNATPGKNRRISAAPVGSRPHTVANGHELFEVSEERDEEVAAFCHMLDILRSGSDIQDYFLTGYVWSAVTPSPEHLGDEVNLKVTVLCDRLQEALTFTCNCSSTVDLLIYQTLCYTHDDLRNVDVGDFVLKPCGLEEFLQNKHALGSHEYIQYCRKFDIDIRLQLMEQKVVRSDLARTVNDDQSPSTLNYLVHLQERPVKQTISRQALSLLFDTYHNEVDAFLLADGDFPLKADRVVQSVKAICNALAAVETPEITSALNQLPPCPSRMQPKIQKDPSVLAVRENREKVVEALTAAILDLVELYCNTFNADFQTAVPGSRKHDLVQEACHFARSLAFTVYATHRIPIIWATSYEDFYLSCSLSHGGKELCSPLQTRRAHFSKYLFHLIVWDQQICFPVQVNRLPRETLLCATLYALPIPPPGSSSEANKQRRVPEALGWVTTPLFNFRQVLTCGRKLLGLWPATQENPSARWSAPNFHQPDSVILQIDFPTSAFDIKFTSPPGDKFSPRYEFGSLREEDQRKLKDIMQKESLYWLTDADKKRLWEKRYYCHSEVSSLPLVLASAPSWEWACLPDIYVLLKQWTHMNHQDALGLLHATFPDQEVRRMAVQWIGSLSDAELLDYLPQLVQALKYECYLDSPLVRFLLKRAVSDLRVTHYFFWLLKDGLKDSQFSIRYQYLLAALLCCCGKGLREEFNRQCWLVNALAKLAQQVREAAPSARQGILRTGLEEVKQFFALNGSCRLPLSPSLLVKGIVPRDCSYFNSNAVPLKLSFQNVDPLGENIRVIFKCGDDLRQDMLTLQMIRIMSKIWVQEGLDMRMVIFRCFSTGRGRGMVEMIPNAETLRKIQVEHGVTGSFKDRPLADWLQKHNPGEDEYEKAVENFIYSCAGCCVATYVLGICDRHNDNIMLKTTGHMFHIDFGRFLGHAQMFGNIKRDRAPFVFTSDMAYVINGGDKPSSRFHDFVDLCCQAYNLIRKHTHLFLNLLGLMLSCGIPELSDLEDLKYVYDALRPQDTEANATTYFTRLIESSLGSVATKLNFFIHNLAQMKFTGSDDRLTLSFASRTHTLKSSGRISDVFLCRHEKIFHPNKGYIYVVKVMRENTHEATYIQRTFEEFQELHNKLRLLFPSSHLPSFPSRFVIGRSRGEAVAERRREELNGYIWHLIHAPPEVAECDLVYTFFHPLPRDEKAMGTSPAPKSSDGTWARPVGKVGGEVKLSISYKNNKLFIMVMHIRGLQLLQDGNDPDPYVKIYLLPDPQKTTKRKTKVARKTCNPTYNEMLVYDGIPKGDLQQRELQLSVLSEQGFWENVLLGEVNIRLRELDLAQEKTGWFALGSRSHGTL

[11] = molecular target: Serine/threonine-protein kinase ATR (Homo sapiens, UniProt Q13535); assay: Inhibition of ATR in human HeLa cells lysate at 2 uM pre incubated for 15 mins followed by ATP acyl phosphate probe addition and measured after 10 mins by LC-MS/MS analysis relative to control; assay type: subcellular; conditions: time 25.0 min
Sequence of Serine/threonine-protein kinase ATR (Q13535 whole entry, looked up, the tested form may be a part): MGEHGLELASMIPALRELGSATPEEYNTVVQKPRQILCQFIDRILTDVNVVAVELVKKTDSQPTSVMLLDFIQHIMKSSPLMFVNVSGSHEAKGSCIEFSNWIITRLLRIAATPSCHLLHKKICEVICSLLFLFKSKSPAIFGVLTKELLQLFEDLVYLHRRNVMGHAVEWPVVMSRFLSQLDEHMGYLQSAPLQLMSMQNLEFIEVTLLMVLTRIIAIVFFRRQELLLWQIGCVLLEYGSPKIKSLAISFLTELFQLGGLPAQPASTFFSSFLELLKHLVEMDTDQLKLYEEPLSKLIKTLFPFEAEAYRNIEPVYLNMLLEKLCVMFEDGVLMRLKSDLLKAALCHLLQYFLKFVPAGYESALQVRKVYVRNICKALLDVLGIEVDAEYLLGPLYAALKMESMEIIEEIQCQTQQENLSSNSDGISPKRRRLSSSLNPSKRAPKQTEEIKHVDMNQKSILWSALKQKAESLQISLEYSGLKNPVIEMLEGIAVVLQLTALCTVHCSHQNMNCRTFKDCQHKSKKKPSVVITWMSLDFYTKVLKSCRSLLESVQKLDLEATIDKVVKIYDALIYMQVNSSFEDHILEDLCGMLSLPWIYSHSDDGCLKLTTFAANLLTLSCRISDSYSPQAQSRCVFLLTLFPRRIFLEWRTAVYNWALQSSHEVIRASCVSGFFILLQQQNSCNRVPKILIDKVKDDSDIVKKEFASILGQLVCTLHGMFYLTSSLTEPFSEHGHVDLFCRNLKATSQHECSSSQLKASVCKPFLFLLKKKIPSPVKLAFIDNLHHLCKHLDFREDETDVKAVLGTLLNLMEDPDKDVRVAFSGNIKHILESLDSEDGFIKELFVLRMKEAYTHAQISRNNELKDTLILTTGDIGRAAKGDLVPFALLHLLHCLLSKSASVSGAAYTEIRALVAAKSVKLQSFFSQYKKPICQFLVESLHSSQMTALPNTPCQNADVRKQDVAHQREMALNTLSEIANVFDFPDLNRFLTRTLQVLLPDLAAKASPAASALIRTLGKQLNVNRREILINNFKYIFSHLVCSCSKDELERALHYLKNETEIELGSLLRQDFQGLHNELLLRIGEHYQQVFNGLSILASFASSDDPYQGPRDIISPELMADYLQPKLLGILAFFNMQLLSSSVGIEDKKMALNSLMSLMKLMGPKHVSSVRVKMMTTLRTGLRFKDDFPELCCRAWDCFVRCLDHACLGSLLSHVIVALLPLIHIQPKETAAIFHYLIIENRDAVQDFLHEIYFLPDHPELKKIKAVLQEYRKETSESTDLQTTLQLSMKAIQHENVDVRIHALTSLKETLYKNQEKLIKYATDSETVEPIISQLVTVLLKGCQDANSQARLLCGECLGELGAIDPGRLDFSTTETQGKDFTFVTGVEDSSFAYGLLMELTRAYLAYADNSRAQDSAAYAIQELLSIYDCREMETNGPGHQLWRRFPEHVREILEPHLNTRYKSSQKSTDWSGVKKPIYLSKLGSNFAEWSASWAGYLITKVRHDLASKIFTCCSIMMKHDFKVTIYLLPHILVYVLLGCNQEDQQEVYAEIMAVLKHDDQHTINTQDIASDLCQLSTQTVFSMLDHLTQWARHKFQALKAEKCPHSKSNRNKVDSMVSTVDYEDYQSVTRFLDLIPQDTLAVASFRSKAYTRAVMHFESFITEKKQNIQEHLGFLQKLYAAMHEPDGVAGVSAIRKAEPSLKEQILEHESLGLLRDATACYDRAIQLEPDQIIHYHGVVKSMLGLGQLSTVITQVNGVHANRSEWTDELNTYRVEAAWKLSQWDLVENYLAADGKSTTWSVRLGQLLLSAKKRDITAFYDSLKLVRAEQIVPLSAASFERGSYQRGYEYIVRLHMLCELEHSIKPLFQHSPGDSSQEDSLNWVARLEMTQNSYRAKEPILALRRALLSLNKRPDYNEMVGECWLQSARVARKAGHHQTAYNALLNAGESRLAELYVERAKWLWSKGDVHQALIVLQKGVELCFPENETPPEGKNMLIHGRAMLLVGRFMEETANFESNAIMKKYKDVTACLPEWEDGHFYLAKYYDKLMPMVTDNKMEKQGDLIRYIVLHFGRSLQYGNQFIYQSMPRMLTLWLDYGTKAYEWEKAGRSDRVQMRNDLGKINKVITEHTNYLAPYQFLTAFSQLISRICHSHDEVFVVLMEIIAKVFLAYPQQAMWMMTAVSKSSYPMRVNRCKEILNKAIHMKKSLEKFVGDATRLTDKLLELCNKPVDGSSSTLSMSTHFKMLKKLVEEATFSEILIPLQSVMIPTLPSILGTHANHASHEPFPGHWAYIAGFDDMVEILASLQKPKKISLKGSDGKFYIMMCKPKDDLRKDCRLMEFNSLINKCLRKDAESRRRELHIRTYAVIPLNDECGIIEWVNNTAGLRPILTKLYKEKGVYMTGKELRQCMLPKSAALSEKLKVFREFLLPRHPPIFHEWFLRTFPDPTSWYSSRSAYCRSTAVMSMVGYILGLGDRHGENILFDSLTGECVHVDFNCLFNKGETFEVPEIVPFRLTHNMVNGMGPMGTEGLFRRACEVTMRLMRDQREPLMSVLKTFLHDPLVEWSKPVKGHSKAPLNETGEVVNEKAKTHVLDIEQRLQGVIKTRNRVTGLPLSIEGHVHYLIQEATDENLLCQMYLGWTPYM
How it was run: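 KiNativ-type profiling in HeLa lysate (5 mg/mL total protein). Lysate preincubated 15 min with inhibitor at 50, 10, 2, 0.8 or 0 μM, then ATP or ADP acylphosphate probe added (5 μM final) for 10 min. Reaction stopped with urea and analysed by targeted MS, using up to four fragment ions per kinase peptide-probe conjugate. % inhibition calculated against untreated lysate. Duplicate reactions.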

[12] = MRT in Sprague-Dawley rat at 2 mg/kg, po measured up to 8 hrs by LC-MS/MS analysis; assay type: ADME, organism-based; conditions: in vivo
[13] = Plasma concentration in C57Bl/6 mouse at 50 mg/kg, ip administered for 8 day and measured 8 hr post last dose by LC-MS/MS analysis; assay type: ADME, organism-based
[14] = system: Lewis lung carcinoma; assay: Antitumor activity against mouse LL2 cells allografted in C57Bl/6 mouse assessed as reduction tumor growth at 50 mg/kg, ip administered for 17 days; assay type: functional, organism-based; conditions: time 17.0 day
How it was run: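 LL/2 cells (1×10^6, in DMEM) were injected s.c. into the right flank of 6-week-old C57Bl/6 mice on day 0. Dosing was 50 mg/kg i.p. twice daily, starting on day 1, 7 or 10 and continuing to day 17; controls received carrier. 6 mice per treated group. Tumors were measured every 2–3 days.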

[15] = system: Mus musculus; assay: Antiangiogenic activity in C57Bl/6 mouse implanted with matrigel assessed as reduction in bFGF-induced angiogenesis at 50 mg/kg, ip for 6 days by Masson's trichrome staining based assay; assay type: functional, organism-based; conditions: time 6.0 day
How it was run: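 Mice were implanted with Matrigel containing 400 ng/mL bFGF. From the next day they received drug or vehicle for 6 days. Plugs were then harvested, sectioned and stained with Masson's trichrome; hemoglobin content of the plugs was also measured. n = 6 mice, 9 slices.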

CCOc1cc(N2CCC(O)CC2)ccc1Nc1ncc2c(n1)N(C)c1ccccc1C(=O)N2C
IC50 [1]: > 50 µM | IC50 [2]: > 50 µM | IC50 [3]: > 50 µM | IC50 [4]: > 50 µM | IC50 [5]: > 50 µM | inhibition [6]: 6.8% | inhibition [7]: 4.5% | inhibition [8]: -2.3% | inhibition [9]: 7.6% | inhibition [10]: 26.1% | inhibition [11]: 25.9% | MRT [12]: 4.8 h | concentration at 192 h [13]: 12.8 µM | Activity [14]: Active | Activity [15]: Active
